# Measured values: ChEMBL document CHEMBL4834477, “Synthesis and biological evaluation of novel purinyl quinazolinone derivatives as PI3Kδ-specific inhibitors for the treatment of hematologic malignancies” (Bioorg Med Chem, 2021)
# The source made the active and inactive calls. The calls are words filed in the database; no cut-off is given here.
# Experiments:
# [1] = Tmax in Sprague-Dawley rat at 3 mg/kg, po measured for 24 hrs by LC-MS/MS analysis; type: ADME, organism-based; conditions: in vivo
# Method in brief: (§1)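 Sprague-Dawley rats dosed orally at 1 or 3 mg/kg, three animals per group. Blood sampled at 0.25, 0.5, 1, 2, 4, 8 and 24 h post-dose. Plasma separated by centrifugation, extracted and quantified by LC-MS/MS. PK parameters (Cmax, AUClast, Tmax, t1/2) derived by non-compartmental software.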
# [2] = target: T1, Phosphatidylinositol 4,5-bisphosphate 3-kinase catalytic subunit delta isoform (Homo sapiens) (UniProt O00329); experiment: Inhibition of PI3Kdelta in human SU-DHL-5 cells assessed as inhibition of AKT phosphorylation at Ser473 residue at 1 to 5 uM measured after 3 hrs by western blot assay; type: cell-based; conditions: dose 1-5 µM
# T1 sequence (whole entry): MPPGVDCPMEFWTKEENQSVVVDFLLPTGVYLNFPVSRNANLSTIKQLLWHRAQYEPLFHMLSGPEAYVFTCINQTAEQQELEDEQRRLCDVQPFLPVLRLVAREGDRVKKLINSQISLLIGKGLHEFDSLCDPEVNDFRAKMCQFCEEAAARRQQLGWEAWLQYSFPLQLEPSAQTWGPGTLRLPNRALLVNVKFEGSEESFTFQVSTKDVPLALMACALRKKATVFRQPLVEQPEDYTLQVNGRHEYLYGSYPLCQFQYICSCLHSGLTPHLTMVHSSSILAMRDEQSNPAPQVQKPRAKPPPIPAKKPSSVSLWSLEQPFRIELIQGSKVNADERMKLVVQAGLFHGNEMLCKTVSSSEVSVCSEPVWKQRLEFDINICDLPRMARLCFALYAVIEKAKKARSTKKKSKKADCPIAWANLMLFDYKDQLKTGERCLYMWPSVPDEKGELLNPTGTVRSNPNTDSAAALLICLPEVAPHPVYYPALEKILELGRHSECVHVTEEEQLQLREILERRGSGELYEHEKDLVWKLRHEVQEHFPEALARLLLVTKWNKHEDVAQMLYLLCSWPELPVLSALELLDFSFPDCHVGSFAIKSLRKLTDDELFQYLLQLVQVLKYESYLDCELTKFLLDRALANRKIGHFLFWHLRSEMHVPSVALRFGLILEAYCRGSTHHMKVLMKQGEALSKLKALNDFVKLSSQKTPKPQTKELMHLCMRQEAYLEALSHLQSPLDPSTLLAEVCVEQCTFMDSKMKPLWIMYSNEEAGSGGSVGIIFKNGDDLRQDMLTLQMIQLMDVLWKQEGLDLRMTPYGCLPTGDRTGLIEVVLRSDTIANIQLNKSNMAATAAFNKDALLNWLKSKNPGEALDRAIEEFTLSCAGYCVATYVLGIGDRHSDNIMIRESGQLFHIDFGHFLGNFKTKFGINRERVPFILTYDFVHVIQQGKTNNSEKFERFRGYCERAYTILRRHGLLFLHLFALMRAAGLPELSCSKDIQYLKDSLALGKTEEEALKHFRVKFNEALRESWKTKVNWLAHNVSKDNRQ
# Method in brief: (§2)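 Treatment lasted 3 h: SUDHL-5 at 1 μM, MOLT-4 at 5 μM. Cells washed twice in cold PBS and lysed. Proteins resolved on 10–12% SDS-PAGE and blotted to PVDF. Probed for p-AKT S473, p-AKT T308, p-S6 and p-4E-BP1, with β-actin as loading control.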
# [3] = Cytotoxicity against human MRC5 cells assessed as inhibition of cell viability at 20 uM measured after 48 hrs by MTT assay; type: cell-based; conditions: read-out: INH
# Method in brief: (§3)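 MTT assay in MRC-5 cells seeded at 2×10^6 cells/mL. Compound given in 1% FBS EMEM for 48 h at 37 °C in CO2. MTT solution then added for 3 h at 37 °C. Medium removed and formazan dissolved in DMSO.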
# [4] = test system: MOLT-4; experiment: Antiproliferative activity against human MOLT-4 cells assessed as cell viability at 20 uM by CellTiter-Glo luminescent cell viability assay (reference value: 100%); type: functional; conditions: read-out: Activity
# [5] = Cmax in Sprague-Dawley rat at 3 mg/kg, po measured for 24 hrs by LC-MS/MS analysis; type: ADME, organism-based; set-up: route oral, time 24 hrs, dose 3 mg/kg; conditions: in vivo; method in brief: as §1
# [6] = test system: MOLT-4; experiment: Antitumour activity against human MOLT-4 cells xenografted in Balb/c nude mouse assessed as inhibition of tumour growth at 10 mg/kg, po administered via gavage qd for 57 days; type: functional; conditions: MOLT-4, po, 1368 h, time 57 day, read-out: TGI
# Method in brief: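 MOLT-4 cells (2×10^6 in 0.1 mL D-PBS) implanted subcutaneously on the back of BALB/c-nude mice. Once tumours grew, mice were dosed daily by oral gavage at 10 mg/kg for 57 consecutive days. Tumours measured by caliper, with volume = ½ × […]. Body weight was tracked over the same period.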
# [7] = target: T1, Phosphatidylinositol 4,5-bisphosphate 3-kinase catalytic subunit delta isoform (Homo sapiens); experiment: Inhibition of PI3Kdelta in human SU-DHL-5 cells assessed as inhibition of AKT phosphorylation at Thr308 residue at 1 to 5 uM measured after 3 hrs by western blot assay; type: cell-based; conditions: dose 1-5 µM; method in brief: as §2
# [8] = test system: SU-DHL10; experiment: Induction of apoptosis in human SU-DHL-10 cells assessed as early apoptotic cells at 20 uM measured after 24 hrs by AnnexinV-FITC/PI staining based flowcytometry method (reference value: 6.32%); type: functional
# Method in brief: (§4)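 Cells exposed to 20 μM compound for 24 h, washed with cold PBS, and stained with Annexin V-FITC and propidium iodide for 15 min at room temperature. Viable, early apoptotic, late apoptotic and necrotic populations quantified by flow cytometry.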
# [9] = test system: SU-DHL10; experiment: Induction of apoptosis in human SU-DHL-10 cells assessed as viable cells at 20 uM measured after 24 hrs by AnnexinV-FITC/PI staining based flowcytometry method (reference value: 90%); type: functional; conditions: read-out: Activity; method in brief: as §4
# [10] = AUC (last) in Sprague-Dawley rat at 3 mg/kg, po measured for 24 hrs by LC-MS/MS analysis; type: ADME, organism-based; set-up: route oral, time 24 hrs, dose 3 mg/kg; conditions: in vivo; method in brief: as §1
# [11] = test system: MOLT-4; experiment: Induction of apoptosis in human MOLT-4 cells assessed as early apoptotic cells at 20 uM measured after 24 hrs by AnnexinV-FITC/PI staining based flowcytometry method (reference value: 2.04%); type: functional; method in brief: as §4
# [12] = target: T1, Phosphatidylinositol 4,5-bisphosphate 3-kinase catalytic subunit delta isoform (Homo sapiens); experiment: Inhibition of PI3Kdelta in human MOLT-4 cells assessed as inhibition of AKT phosphorylation at Thr308 residue at 1 to 5 uM measured after 3 hrs by western blot assay; type: cell-based; conditions: dose 1-5 µM; method in brief: as §2
# [13] = target: T1, Phosphatidylinositol 4,5-bisphosphate 3-kinase catalytic subunit delta isoform (Homo sapiens); experiment: Inhibition of PI3Kdelta in human MOLT-4 cells assessed as inhibition of S6 phosphorylation at 1 to 5 uM measured after 3 hrs by western blot assay; type: cell-based; conditions: dose 1-5 µM; method in brief: as §2
# [14] = test system: SU-DHL10; experiment: Induction of apoptosis in human SU-DHL-10 cells assessed as late apoptotic cells at 20 uM measured after 24 hrs by AnnexinV-FITC/PI staining based flowcytometry method (reference value: 3.48%); type: functional; method in brief: as §4
# [15] = test system: MRC5; experiment: Cytotoxicity against human MRC5 cells assessed as inhibition of cell viability measured after 48 hrs by MTT assay; type: cell-based; conditions: MRC5, 48 h; method in brief: as §3
# [16] = target: T1, Phosphatidylinositol 4,5-bisphosphate 3-kinase catalytic subunit delta isoform (Homo sapiens); experiment: Inhibition of PI3Kdelta in human MOLT-4 cells assessed as inhibition of AKT phosphorylation at Ser473 residue at 1 to 5 uM measured after 3 hrs by western blot assay; type: cell-based; conditions: dose 1-5 µM; method in brief: as §2
# [17] = Half life in Sprague-Dawley rat at 3 mg/kg, po measured for 24 hrs by LC-MS/MS analysis; type: ADME, organism-based; conditions: in vivo; method in brief: as §1
Tmax [1] [h],inhibition [2],Cmax [5] [µg/mL],inhibition [7],AUC(0-t) at 24 h [10] [µg·h/mL],inhibition [12],inhibition [13],inhibition [16],half-life [17] [h],SMILES,"cytotoxicity at 48 h, 20 µM [3] [%]",viability at 20 µM [4] [%],inhibition in vivo at 10 mg/kg/day [6] [%],Activity [8] [%],viability at 20 µM [9] [%],Activity [11] [%],Activity [14] [%],IC50 [15] [µM]
0.5,Active,0.0111,Active,0.0372,Active,Active,Active,8.3,Cc1cccc2nc([C@@H](Nc3ncnc4nc[nH]c34)C3CC3)n(-c3ccccc3)c(=O)c12,23.1,14.6,56.7,34.9,15,13.4,45.9,49.1
1,Active,0.0419,Active,0.255,Active,Active,Active,7.7,O=c1c2c(F)cccc2nc([C@@H](Nc2ncnc3nc[nH]c23)C2CC2)n1-c1ccccc1,3.93,63.1,55.1,54.3,19.7,17.8,24.2,> 100
